Assay results reported in ChEMBL document CHEMBL4138258 (ACS Med Chem Lett, 2017).
In brackets after ≈: the same amount, converted by molar mass. Activity calls are given as the source filed them.

How the values were obtained:
Rattus norvegicus [1] = experiment: Analgesic activity in Sprague-Dawley rat MIA-induced osteoarthritic pain model assessed as increase in paw withdrawal threshold at 3 mg/kg, ip by von Frey filaments assay; format: functional, organism-based
In short: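 Rat MIA osteoarthritis pain model, with analgesia read as von Frey paw withdrawal threshold. In blocking runs, 3 mg/kg IP agonist was combined with the CB2 antagonist AR401733 (10 mg/kg PO) or the CB1 antagonist rimonabant (10 mg/kg PO).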

Rattus norvegicus [2] = experiment: Toxicity in Sprague-Dawley rat MIA-induced osteoarthritic pain model assessed as induction of tachyphylaxis at 10 mg/kg, ip administered twice daily for 5 days measured 1 hr post dose at 1 day interval for 5 days during compound dosing; format: organism-based; conditions: in vivo
In short: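 MIA-treated rats were dosed IP twice daily for 5 days. Reversal of hypersensitivity was measured by von Frey paw withdrawal threshold 1 h after the morning dose on days 1, 3 and 5. Morphine was given on the same regimen for comparison.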

Cannabinoid receptor 2 [3] = target: Cannabinoid receptor 2 (Homo sapiens, UniProt P34972); experiment: Agonist activity at recombinant human CB2 receptor expressed in HEK293 cells assessed as increase in beta arrestin recruitment measured after 2 to 3 hrs by PathHunter assay relative to CP55940; format: functional, cell-based
Cannabinoid receptor 2 [4] = target: T1, Cannabinoid receptor 2 (Rattus norvegicus, UniProt Q9QZN9); experiment: Agonist activity at recombinant rat CB2 receptor expressed in HEK293 cells assessed as increase in beta arrestin recruitment measured after 2 to 3 hrs by PathHunter assay; format: functional, cell-based
T1 sequence (Q9QZN9 whole entry): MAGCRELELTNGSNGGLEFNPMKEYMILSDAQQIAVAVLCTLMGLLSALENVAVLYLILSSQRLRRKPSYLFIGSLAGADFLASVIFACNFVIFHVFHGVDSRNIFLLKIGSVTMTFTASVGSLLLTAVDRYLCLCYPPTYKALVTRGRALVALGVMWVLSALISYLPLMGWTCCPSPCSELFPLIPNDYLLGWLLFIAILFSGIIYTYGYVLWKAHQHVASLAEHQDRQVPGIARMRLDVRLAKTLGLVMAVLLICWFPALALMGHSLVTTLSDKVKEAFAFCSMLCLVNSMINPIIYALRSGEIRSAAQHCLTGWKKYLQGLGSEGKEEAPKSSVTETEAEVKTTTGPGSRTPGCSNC

[5] = target: T2, Cannabinoid receptor 2 (Rattus norvegicus) (UniProt Q9QZN9); experiment: Agonist activity at recombinant rat CB2 receptor expressed in HEK293 cells assessed as increase in beta arrestin recruitment measured after 2 to 3 hrs by PathHunter assay relative to CP55940; format: functional, cell-based
T2 sequence (whole entry): T1 sequence (Q9QZN9 whole entry)
In short: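 Beta-arrestin recruitment EC50 is the mean of three or more independent experiments (logSD < 0.4). Intrinsic activity (Emax) is expressed relative to CP-55,940 set at 100.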

Cannabinoid receptor 1 = Cannabinoid receptor 1 (Rattus norvegicus, UniProt P20272); experiment: Agonist activity at recombinant rat CB1 receptor expressed in HEK293 cells assessed as increase in beta arrestin recruitment measured after 2 to 3 hrs by PathHunter assay; format: functional, cell-based
[6] = target: T2, Cannabinoid receptor 2 (Rattus norvegicus); experiment: Induction of recombinant HA-tagged rat CB2 receptor internalization expressed in CHOK1 cells at 10 uM measured after 1 hr by time-resolved flow cytometry relative to CP55940; format: functional, cell-based
[7] = Half life in human liver microsomes; format: ADME, microsome
[8] = Half life in rat liver microsomes; format: ADME, microsome
[9] = Half life in mouse liver microsomes; format: ADME, microsome
[10] = Ratio of drug level in brain to plasma in Sprague-Dawley rat at 3 mg/kg, po measured after 2 hrs; format: ADME, organism-based; conditions: brain and plasma, read-out: BPR
[11] = Protein binding in mouse plasma assessed as unbound fraction; format: ADME, cell-free
[12] = Protein binding in rat plasma assessed as unbound fraction; format: ADME, cell-free
[13] = Protein binding in dog plasma assessed as unbound fraction; format: ADME, cell-free, Canis lupus familiaris
[14] = Protein binding in monkey plasma assessed as unbound fraction; format: ADME, cell-free, Macaca mulatta; conditions: rhesus monkey
[15] = Protein binding in human plasma assessed as unbound fraction; format: ADME, cell-free
Rattus norvegicus [16] = experiment: Analgesic activity in po dosed Sprague-Dawley rat MIA-induced osteoarthritic pain model assessed as increase in paw withdrawal threshold after 1 hr by von Frey filaments assay; format: functional
In short: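 Von Frey paw withdrawal thresholds were read 1 h post-dose to assess late-phase hypersensitivity. ED50 was derived from the dose-response.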

Rattus norvegicus [17] = experiment: Inhibition of paw withdrawal threshold in Sprague-Dawley rat MIA-induced osteoarthritic pain model at 10 mg/kg, po measured up to 4 hrs; format: organism-based; conditions: in vivo
Rattus norvegicus [18] = experiment: Analgesic activity in Sprague-Dawley rat MIA-induced osteoarthritic pain model assessed as increase in paw withdrawal threshold at 3 mg/kg, po after 1 hr in presence of CB2 inverse agonist AR401733 by von Frey filaments assay; format: functional, organism-based
Rattus norvegicus [19] = experiment: Analgesic activity in Sprague-Dawley rat MIA-induced osteoarthritic pain model assessed as increase in paw withdrawal threshold at 3 mg/kg, po after 1 hr in presence of CB2 antagonist […] by von Frey filaments assay; format: functional, organism-based
Rattus norvegicus [20] = experiment: Analgesic activity in Sprague-Dawley rat MIA-induced osteoarthritic pain model assessed as increase in paw withdrawal threshold at 3 mg/kg, po after 1 hr in presence of CB2 antagonist SR144528 by von Frey filaments assay; format: functional, organism-based
Rattus norvegicus [21] = experiment: Analgesic activity in Sprague-Dawley rat MIA-induced osteoarthritic pain model assessed as increase in paw withdrawal threshold at 3 mg/kg, po after 1 hr in presence of CB1 antagonist rimonabant by von Frey filaments assay; format: functional, organism-based
Rattus norvegicus [22] = experiment: Analgesic activity in Sprague-Dawley rat MIA-induced osteoarthritic pain model assessed as increase in paw withdrawal threshold at 3 mg/kg, ip administered twice daily for 5 days measured 1 hr post dose at 1 day interval for 5 days during compound dosing; format: functional, organism-based
In short: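 Rats with MIA-induced late-phase hypersensitivity were dosed IP twice daily for 5 days. Von Frey paw withdrawal thresholds were measured 1 h after the morning dose on days 1, 3 and 5.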

[23] = Aqueous solubility of the compound at pH 2 to 7 using solid samples; format: physicochemical; conditions: aqueous solution
Cytochrome P450 1A2 = target: T3, Cytochrome P450 1A2 (Homo sapiens, UniProt P05177); experiment: Inhibition of CYP1A2 (unknown origin); format: ADME
T3 sequence (P05177 whole entry): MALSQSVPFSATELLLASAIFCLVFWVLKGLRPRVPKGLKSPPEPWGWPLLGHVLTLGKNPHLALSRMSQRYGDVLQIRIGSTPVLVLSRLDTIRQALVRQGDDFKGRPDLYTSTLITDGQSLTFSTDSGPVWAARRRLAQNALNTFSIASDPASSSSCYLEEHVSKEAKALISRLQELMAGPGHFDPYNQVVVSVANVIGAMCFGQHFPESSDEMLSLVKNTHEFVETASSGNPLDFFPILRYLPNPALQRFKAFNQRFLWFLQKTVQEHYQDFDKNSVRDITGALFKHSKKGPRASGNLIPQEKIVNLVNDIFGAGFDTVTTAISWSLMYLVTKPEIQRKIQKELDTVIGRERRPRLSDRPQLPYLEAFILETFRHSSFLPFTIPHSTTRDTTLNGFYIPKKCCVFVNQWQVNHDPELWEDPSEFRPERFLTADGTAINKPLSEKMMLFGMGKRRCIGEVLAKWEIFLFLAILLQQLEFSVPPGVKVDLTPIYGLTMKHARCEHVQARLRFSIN

Cytochrome P450 2C9 = Cytochrome P450 2C9 (Homo sapiens, UniProt P11712); experiment: Inhibition of CYP2C9 (unknown origin); format: ADME
Cytochrome P450 2C19 = Cytochrome P450 2C19 (Homo sapiens, UniProt P33261); experiment: Inhibition of CYP2C19 (unknown origin); format: ADME
Cytochrome P450 2D6 = Cytochrome P450 2D6 (Homo sapiens, UniProt P10635); experiment: Inhibition of CYP2D6 (unknown origin); format: ADME
Cytochrome P450 3A4 = Cytochrome P450 3A4 (Homo sapiens, UniProt P08684); experiment: Inhibition of CYP3A4 (unknown origin); format: ADME
[24] = target: T4, Voltage-gated inwardly rectifying potassium channel KCNH2 (Homo sapiens, UniProt Q12809); experiment: Inhibition of [3H]-astemizole binding to human ERG
[25] = target: T4, Voltage-gated inwardly rectifying potassium channel KCNH2; experiment: Inhibition of human ERG by patch-clamp method
HepG2 = experiment: Cytotoxicity against human HepG2 cells up to 1000 uM; format: cell-based
In short: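 Essential Cell Function panel in live HepG2 cells, measuring several cellular parameters.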

Salmonella typhimurium [26] = experiment: Mutagenicity in Salmonella typhimurium in presence of liver S9 fraction by Ames test; format: toxicity, organism-based; conditions: salmonella enterica subsp. enterica serovar typhimurium
Salmonella typhimurium [27] = experiment: Mutagenicity in Salmonella typhimurium in absence of liver S9 fraction by Ames test; format: toxicity, organism-based; conditions: salmonella enterica subsp. enterica serovar typhimurium
Rattus norvegicus [28] = experiment: Toxicity in Sprague-Dawley rat assessed as change in core body temperature up to 100 mg/kg, po measured after 60 mins by rectal probe method; format: organism-based; conditions: in vivo, 1 h
Rattus norvegicus [29] = experiment: Acute toxicity in Sprague-Dawley rat assessed as lethargy at 300 mg/kg, po administered for 14 days measured on day 1 during compound dosing; format: organism-based; conditions: in vivo, 336 h
In short: (§1)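 Male and female Sprague-Dawley rats in a 14-day dose-range-finding toxicity study with oral dose groups of 0, 30, 100 and 300 mg/kg. Animals were watched for clinical signs such as lethargy over the dosing period.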

Rattus norvegicus [30] = experiment: Acute toxicity in Sprague-Dawley rat assessed as lethargy at 300 mg/kg, po administered for 14 days measured on day 2 to 14 during compound dosing; format: organism-based; conditions: in vivo, 336 h; in short: as §1
Rattus norvegicus [31] = experiment: Acute toxicity in Sprague-Dawley rat assessed as hematological changes at 30 to 300 mg/kg, po administered for 14 days measured during compound dosing; format: organism-based; conditions: in vivo, 336 h
Rattus norvegicus [32] = experiment: Acute toxicity in Sprague-Dawley rat assessed as histopathological abnormalities at 30 to 300 mg/kg, po administered for 14 days measured during compound dosing; format: organism-based; conditions: in vivo, 336 h
[33] = Stability of the compound; format: physicochemical

T4 sequence (Q12809 whole entry): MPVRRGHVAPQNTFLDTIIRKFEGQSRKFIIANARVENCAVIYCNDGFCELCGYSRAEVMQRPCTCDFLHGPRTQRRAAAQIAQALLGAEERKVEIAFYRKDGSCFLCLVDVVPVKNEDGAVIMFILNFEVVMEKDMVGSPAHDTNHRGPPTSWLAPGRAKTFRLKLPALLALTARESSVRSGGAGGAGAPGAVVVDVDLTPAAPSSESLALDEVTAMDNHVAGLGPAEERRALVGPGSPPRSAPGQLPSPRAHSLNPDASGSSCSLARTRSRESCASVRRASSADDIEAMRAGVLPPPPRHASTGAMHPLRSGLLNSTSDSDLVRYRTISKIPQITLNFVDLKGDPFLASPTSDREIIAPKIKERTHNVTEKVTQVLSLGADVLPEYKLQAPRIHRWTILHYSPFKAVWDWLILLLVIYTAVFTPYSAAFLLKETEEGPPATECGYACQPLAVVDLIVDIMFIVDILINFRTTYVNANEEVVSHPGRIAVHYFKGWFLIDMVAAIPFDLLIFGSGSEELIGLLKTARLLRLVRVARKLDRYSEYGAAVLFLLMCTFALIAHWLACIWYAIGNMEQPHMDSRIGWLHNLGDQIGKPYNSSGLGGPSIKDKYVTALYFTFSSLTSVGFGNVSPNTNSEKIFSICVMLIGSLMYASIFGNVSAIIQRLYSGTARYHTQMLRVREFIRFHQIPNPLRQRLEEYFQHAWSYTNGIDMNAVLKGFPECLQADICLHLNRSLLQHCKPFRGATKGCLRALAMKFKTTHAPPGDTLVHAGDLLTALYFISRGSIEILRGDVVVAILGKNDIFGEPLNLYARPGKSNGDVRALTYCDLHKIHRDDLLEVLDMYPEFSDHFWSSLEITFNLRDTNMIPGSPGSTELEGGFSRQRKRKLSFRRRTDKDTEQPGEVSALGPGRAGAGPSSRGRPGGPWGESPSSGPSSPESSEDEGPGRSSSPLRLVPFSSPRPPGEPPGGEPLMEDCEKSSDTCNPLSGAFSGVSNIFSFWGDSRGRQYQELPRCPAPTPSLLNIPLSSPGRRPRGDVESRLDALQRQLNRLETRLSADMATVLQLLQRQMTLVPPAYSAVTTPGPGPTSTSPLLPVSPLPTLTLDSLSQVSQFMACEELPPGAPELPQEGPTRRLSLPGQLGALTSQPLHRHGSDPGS
Chain of Cytochrome P450 2D6 (P10635 whole entry): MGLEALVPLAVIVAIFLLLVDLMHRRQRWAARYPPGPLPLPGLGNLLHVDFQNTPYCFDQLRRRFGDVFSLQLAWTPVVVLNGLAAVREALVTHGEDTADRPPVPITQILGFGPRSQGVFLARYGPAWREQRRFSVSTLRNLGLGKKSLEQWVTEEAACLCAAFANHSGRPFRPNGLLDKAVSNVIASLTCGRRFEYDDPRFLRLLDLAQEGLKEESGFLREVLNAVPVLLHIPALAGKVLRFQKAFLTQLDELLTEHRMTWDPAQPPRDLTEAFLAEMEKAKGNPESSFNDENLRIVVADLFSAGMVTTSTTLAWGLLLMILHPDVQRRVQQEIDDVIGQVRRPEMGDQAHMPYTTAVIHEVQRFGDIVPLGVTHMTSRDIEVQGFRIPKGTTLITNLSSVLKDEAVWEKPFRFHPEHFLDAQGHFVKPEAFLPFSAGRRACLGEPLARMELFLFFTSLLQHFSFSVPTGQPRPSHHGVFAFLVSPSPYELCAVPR
Chain of Cannabinoid receptor 1 (P20272 whole entry): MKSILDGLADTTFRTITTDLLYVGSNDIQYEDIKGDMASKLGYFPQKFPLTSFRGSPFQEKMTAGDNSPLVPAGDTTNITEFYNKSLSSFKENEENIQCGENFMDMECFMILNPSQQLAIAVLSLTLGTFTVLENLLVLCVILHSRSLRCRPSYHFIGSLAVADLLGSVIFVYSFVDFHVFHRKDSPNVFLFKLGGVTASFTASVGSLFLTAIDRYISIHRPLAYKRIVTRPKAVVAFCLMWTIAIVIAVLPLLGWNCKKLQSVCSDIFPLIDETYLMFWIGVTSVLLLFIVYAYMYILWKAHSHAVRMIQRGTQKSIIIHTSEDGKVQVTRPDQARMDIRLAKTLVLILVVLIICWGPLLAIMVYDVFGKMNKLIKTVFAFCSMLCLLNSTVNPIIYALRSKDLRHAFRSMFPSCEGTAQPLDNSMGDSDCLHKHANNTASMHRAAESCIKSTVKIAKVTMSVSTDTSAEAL
Chain of Cytochrome P450 2C19 (P33261 whole entry): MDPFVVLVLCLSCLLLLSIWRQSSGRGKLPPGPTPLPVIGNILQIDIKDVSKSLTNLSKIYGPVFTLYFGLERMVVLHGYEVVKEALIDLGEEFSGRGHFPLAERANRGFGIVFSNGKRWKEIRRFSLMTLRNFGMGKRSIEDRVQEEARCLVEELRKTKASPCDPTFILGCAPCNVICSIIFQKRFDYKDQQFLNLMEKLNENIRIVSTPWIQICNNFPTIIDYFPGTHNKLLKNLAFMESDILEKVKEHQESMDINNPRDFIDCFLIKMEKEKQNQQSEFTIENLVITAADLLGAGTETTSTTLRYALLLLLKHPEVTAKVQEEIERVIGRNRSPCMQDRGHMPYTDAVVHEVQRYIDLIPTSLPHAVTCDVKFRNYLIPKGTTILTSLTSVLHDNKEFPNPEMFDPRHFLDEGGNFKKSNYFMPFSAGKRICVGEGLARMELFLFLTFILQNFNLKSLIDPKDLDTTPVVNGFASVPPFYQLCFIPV
Chain of Cannabinoid receptor 2 (Homo sapiens, UniProt P34972) (P34972 whole entry): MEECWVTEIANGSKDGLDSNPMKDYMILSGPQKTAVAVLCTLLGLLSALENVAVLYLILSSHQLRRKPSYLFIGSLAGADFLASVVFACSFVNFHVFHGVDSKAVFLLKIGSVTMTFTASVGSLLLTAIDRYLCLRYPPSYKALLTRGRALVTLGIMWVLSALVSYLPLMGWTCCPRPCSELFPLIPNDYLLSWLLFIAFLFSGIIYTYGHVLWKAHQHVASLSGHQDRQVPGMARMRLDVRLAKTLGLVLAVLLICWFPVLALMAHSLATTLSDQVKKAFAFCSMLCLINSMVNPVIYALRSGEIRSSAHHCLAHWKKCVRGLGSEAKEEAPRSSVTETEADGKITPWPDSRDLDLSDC
Chain of Cytochrome P450 3A4 (P08684 whole entry): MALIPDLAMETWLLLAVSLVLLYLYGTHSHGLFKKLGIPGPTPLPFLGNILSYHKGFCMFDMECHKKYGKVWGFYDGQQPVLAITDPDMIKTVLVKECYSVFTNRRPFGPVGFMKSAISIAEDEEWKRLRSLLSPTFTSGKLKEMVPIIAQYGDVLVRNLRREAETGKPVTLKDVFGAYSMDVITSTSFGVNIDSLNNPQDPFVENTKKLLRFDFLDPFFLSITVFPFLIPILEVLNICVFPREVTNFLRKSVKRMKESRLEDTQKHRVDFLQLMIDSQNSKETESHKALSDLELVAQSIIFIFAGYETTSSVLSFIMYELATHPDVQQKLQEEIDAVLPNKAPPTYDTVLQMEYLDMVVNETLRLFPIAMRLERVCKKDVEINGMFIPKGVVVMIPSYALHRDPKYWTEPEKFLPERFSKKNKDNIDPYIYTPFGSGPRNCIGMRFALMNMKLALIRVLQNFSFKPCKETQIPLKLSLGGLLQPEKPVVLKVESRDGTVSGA
Chain of Cytochrome P450 2C9 (P11712 whole entry): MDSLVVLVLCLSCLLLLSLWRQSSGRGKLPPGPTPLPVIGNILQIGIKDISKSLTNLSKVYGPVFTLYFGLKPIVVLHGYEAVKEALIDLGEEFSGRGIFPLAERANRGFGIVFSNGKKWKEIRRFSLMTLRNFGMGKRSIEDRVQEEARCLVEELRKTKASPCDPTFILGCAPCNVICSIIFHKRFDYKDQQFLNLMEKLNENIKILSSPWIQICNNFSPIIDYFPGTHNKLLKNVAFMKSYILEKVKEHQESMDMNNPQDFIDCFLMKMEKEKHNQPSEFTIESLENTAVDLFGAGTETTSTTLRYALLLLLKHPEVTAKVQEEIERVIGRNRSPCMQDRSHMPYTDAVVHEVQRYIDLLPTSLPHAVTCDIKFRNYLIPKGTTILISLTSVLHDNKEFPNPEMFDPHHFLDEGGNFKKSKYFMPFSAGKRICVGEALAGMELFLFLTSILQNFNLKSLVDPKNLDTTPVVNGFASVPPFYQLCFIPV

In the case of `CN1CC[C@]23c4c5ccc(O)c4O[C@H]2[C@@H](O)C=C[C@H]3[C@H]1C5` [MORPHINE], the Activity (Rattus norvegicus [1]) is reported as “Active” and the Activity (Rattus norvegicus [2]) is reported as “Toxic”.

For `CC(C)(C)[C@@H](CO)NC(=O)c1nn(-c2c[n+]([O-])ccn2)c2c1C[C@@H]1C[C@H]21` [OLORINAB], the Emax (Cannabinoid receptor 2 [3]) was 106%, the EC50 (Cannabinoid receptor 2 [4]) was 0.0076 µM and the Emax [5] was 100%. It also gave an EC50 (Cannabinoid receptor 1) of 10 to 30 µM, an Activity [6] of 106% and a half-life [7] greater than 1 h. The half-life [8] was greater than 1 h, the half-life [9] was greater than 1 h and the Kp at 2 h [10] was 0.04. It also gave a fraction unbound [11] of 0.1 to 0.2, a fraction unbound [12] of 0.1 to 0.2 and a fraction unbound [13] of 0.1 to 0.2. For the same compound, the fraction unbound [14] was 0.1 to 0.2, the fraction unbound [15] was 0.1 to 0.2 and the ED50 (Rattus norvegicus [16]) was 2.3 mg/kg. The “inhibition (INH)” value (Rattus norvegicus [17]) was “Non-Toxic”, the Activity (Rattus norvegicus [18]) was “inactive” and the Activity (Rattus norvegicus [19]) was “inactive”. For the same compound, the Activity (Rattus norvegicus [20]) was “inactive”, the Activity (Rattus norvegicus [21]) was “inactive” and the Activity (Rattus norvegicus [22]) was “Active”. For the same compound, the solubility thermodynamic [23] was 2000 µg/mL (≈ 5.6 mM), the IC50 (Cytochrome P450 1A2) was greater than 50 µM and the IC50 (Cytochrome P450 2C9) was greater than 50 µM. The IC50 (Cytochrome P450 2C19) was greater than 50 µM, the IC50 (Cytochrome P450 2D6) was greater than 50 µM and the IC50 (Cytochrome P450 3A4) was greater than 50 µM. For the same compound, the IC50 [24] was greater than 30 µM, the IC50 [25] was greater than 30 µM and the Activity (HepG2) was “Non-Toxic”. The Activity (Salmonella typhimurium [26]) was “Non-Toxic”, the Activity (Salmonella typhimurium [27]) was “Non-Toxic” and the Activity (Rattus norvegicus [28]) was “Non-Toxic”. For the same compound, the Activity (Rattus norvegicus [29]) was “Toxic”, the Activity (Rattus norvegicus [30]) was “Non-Toxic” and the Activity (Rattus norvegicus [31]) was “Non-Toxic”. The Activity (Rattus norvegicus [32]) was “Non-Toxic” and the Stability [33] was “Stable”.
